Measurements gathered from unrelated publications.
Lines come from different studies, so protocols differ.
Target: Vascular endothelial growth factor receptor 2 (KDR, Homo sapiens, UniProt P35968)

COc1cc2c(N3CCN(C(=O)Nc4ccc(OC(C)C)cc4)CC3)ncnc2cc1OCCCN1CCCCC1
remaining signal (cell-free assay; 0.5 µM): 106%

COc1ccc(NC(=O)c2c(Nc3ccccc3)sc(C#N)c2NC(=O)CNc2ccc(Br)cc2)cc1
remaining activity (enzyme activity; inhibitor; 10 µM): 35.4%

CCCCN(CCCC)C(=O)CN1C[C@H](c2cc(OC)c3c(c2)OCO3)[C@@H](C(=O)O)[C@@H]1CC(C)(C)CCC
remaining binding (cell-free assay; competition with immobilised ligand; 1 µM): 88.7%

CNC(=O)c1cc2c(Oc3ccc(NC(=O)C4(C(=O)Nc5ccc(F)cc5)CC4)cc3)ccnc2cc1OC
inhibition (enzyme activity; inhibitor; radiometric; 1 µM): 82%

CNC(=O)c1c(C)oc2cc(Oc3ncnc4cc(OC)c(OC)cc34)ccc12
inhibition (enzyme activity; inhibitor; 0.1 µM): 89.9%

COc1cc2ncnc(Nc3ccc(Oc4ccccc4)c(C)c3C)c2cc1OC
inhibition (enzyme activity; inhibitor; 1 µM): 16%

O=C1Nc2ccc(Cl)cc2C1=Cc1cc(Cl)c(O)c(Cl)c1
remaining signal (cell-free assay; 0.5 µM): 86.1%

COc1ccc2cc(OCC3(C(=O)O)CN(C(=O)c4ccc(F)cc4)C3)ccc2c1
remaining binding (cell-free assay; competition with immobilised ligand; 1 µM): 100%

CN(C)C1CCN(CC#Cc2nn(C3CCCC3)c3nc(NCc4ccccc4)ncc23)C1 (centres unmarked)
inhibition (enzyme activity; inhibitor; FRET; 10 µM): 56%

Cn1nc(C(=O)NCc2ccc(C(=O)O)cc2)cc1-c1ccc2[nH]ccc2c1
remaining binding (cell-free assay; competition with immobilised ligand; 0.1 µM): 85%

COc1ccc(NC(=O)c2c(Nc3ccccc3)sc(C(=O)NN=Cc3ccc(Cl)cc3)c2NC(C)=O)cc1
remaining activity (enzyme activity; inhibitor; 10 nM): 96.1%

CS(=O)(=O)Nc1cccc(-c2csc(NC(=O)CSc3nc4nccnc4c(=O)n3CCc3ccccc3)n2)c1
inhibition (enzyme activity; inhibitor; 10 µM): 0%

Cc1ccc(NC(=O)c2ccc(C)c(C(F)(F)F)c2)cc1C#Cc1nn(C2CCC(O)CC2)c2ncnc(N)c12 (centres unmarked)
remaining signal (cell-free assay; 10 µM): 2%

O=C1Cc2c([nH]c3ccc(Br)cc23)-c2ccccc2N1
remaining signal (cell-free assay; 0.5 µM): 98.1%

Cc1ccc(C(=O)Nc2ccc(CN3CCN(C)CC3)c(C(F)(F)F)c2)cc1C#Cc1cnc2cccnn12
remaining signal (cell-free assay; 23.5 nM): 15%

CCS(=O)(=O)c1cc2cc(C[C@@](O)(CC(C)(C)c3ccc(F)cc3C(N)=O)C(F)(F)F)[nH]c2cn1
remaining binding (cell-free assay; competition with immobilised ligand; 1 µM): 92%

COc1cc2nccc(Oc3ccc(NC(=O)c4c5n(n(-c6ccc(F)cc6)c4=O)CCCC5)cc3)c2cc1OC
inhibition (enzyme activity; inhibitor; 0.1 µM): 22%

Cc1c(NC(=O)c2cc(C(N)=O)nc3cc(F)ccc23)c(C(F)(F)F)nn1Cc1ccc(C(C)(C)C)cc1
remaining binding (cell-free assay; competition with immobilised ligand; 1 µM): 100%

COc1ccc(NC(=O)c2c(Nc3ccccc3)sc(C(=O)NN=Cc3ccc(OC)c(O)c3)c2NC(C)=O)cc1
remaining activity (enzyme activity; inhibitor; 10 µM): 46.1%

CCOc1cc(-c2nncn2C)ccc1Nc1ncc2cc(C)nc(NCC(C)(C)C)c2n1
inhibition (enzyme activity; inhibitor; FRET; 1 µM): < 15%

COc1ccc(NC(=O)c2c(Nc3ccccc3)sc(C#N)c2NC(=O)CNc2ccc(Cl)cc2)cc1
remaining activity (enzyme activity; inhibitor; 10 nM): 98%

C[S+]([O-])c1ccc(-c2nc(-c3ccncc3)c(-c3ccc(F)cc3)[nH]2)cc1 (centres unmarked)
remaining signal (cell-free assay; 0.5 µM): 99.2%

CCC(=N\O)/C(C)=C/c1ccc(F)cc1
remaining binding (cell-free assay; competition with immobilised ligand; 1 µM): 81%

COc1ccc(NC(=O)c2c(Nc3ccccc3)sc(C(=O)NN=Cc3cc(OC)c(OC)c(OC)c3)c2NC(C)=O)cc1
remaining activity (enzyme activity; inhibitor; 10 µM): 71.1%

O=C1NC(=O)c2cc(Nc3ccc(F)cc3)c(Nc3ccc(F)cc3)cc21
remaining signal (cell-free assay; 0.5 µM): 97.9%

COc1cc(-c2cn(C3CCc4ccccc4N(CC(F)(F)F)C3=O)nn2)ccc1-n1ccc(C)n1 (centres unmarked)
remaining binding (cell-free assay; competition with immobilised ligand; 1 µM): 79%

COc1ccc(NC(=O)c2c(Nc3ccccc3)sc(C#N)c2NC(=O)CNc2ccc([N+](=O)[O-])cc2)cc1
remaining activity (enzyme activity; inhibitor; 10 nM): 98%

FC(F)(F)c1ccc2c(c1)nc(-c1cccnc1)n2C1CC1
remaining binding (cell-free assay; competition with immobilised ligand; 1 µM): 100%

CCCS(=O)(=O)Nc1ccc(F)c(C(=O)c2c[nH]c3ncc(-c4ccc(Cl)cc4)cc23)c1F
inhibition (enzyme activity; inhibitor; 1 µM): < 20%
